Assay results from different studies.
Compare with care: the assays were run in different laboratories.
Medium: Caco-2

N=c1c2c(-c3ccccc3)c(-c3ccccc3)n(Cc3ccccc3)c2ncn1[C@H]1CC[C@H](O)CC1
Papp A→B (3 µM, 2 h, pH 7.4): 0.2 ×10⁻⁶ cm/s

O=C(CCCN1CCC2(CC1)C(=O)NCN2c1ccccc1)N(CC1CCCCC1)c1ccccc1
Papp B→A: 6.8 ×10⁻⁶ cm/s

COc1ccc2c(c1)[C@]13CCCC[C@@H]1[C@H](C2)N(C)CC3
Papp A→B (10 µM, pH 6.5): 34.9 ×10⁻⁶ cm/s

C[C@H]1O[C@@H](O[C@H]2[C@@H](O)C[C@H](O[C@H]3[C@@H](O)C[C@H](O[C@H]4CC[C@@]5(C)[C@H](CC[C@@H]6[C@@H]5C[C@@H](O)[C@]5(C)[C@@H](C7=CC(=O)OC7)CC[C@]65O)C4)O[C@@H]3C)O[C@@H]2C)C[C@H](O)[C@@H]1O
Papp A→B (10 µM, 1 h, pH 7.4): 4.28 ×10⁻⁶ cm/s

COc1cc2c(c(OC)c1OC)-c1ccc(OC)c(=O)cc1[C@@H](NC(C)=O)CC2
Papp A→B: 0.2 ×10⁻⁶ cm/s

C/N=c1\nc(-c2ccccc2)n(-c2ccccc2)s1
Papp A→B (20 µM, 95 min): 38.9 ×10⁻⁶ cm/s

CC[C@@]1(O)C(=O)OCc2c1cc1n(c2=O)Cc2cc3ccccc3nc2-1
Papp A→B (100 µM, 105 min): 36 ×10⁻⁶ cm/s

C[C@]12C[C@@H](O)[C@H]3[C@@H](CC[C@]4(O)C[C@@H](O)C[C@@H](O)[C@]34CO)[C@@]1(O)CC[C@@H]2c1cn(Cc2ccccc2)nn1
Papp A→B (1 h, pH 6.5): 0.19 ×10⁻⁶ cm/s
